Assays:
Assay type in all cases: functional
LOX IMVI [1] = experiment: Anticancer activity against human LOX IMVI cells assessed as cell growth inhibition measured after 72 hrs by DAPI staining based analysis
NCI-H82 = experiment: Anticancer activity against human NCI-H82 cells assessed as cell doubling measured for 72 hrs by DAPI staining based analysis
HMCB cell line = experiment: Anticancer activity against human HMCB cells assessed as cell growth inhibition measured after 72 hrs by DAPI staining based analysis
LOX IMVI [2] = experiment: Anticancer activity against human LOX IMVI cells assessed as cell doubling measured for 72 hrs by DAPI staining based analysis
NCI-H2122 = experiment: Anticancer activity against human NCI-H2122 cells assessed as cell doubling measured for 72 hrs by DAPI staining based analysis
CRO-AP2 = experiment: Anticancer activity against human CRO-AP2 cells assessed as cell growth inhibition measured after 72 hrs by DAPI staining based analysis
Procedure, shortened: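 Cells seeded, DAPI-stained DNA content of fixed cells read by imaging 24 h after seeding (T0), and again after a further 72 h exposure to a range of drug concentrations (T72). T72 values were normalized to T0. Curve fits gave the concentration producing 50% growth inhibition relative to T0 and Ymax (GI50).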

BC-3 = experiment: Anticancer activity against human BC-3 cells assessed as cell growth inhibition measured after 72 hrs by DAPI staining based analysis
Procedure, shortened: (§1)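 Cells were seeded and, after 24 h, DNA content was read as T0. Cells were then exposed to varying drug concentrations for a further 72 h (T72). Fixed cells were DAPI-stained and DNA content measured by automated imaging. T72 values were normalized to T0. GI50 is the concentration giving 50% growth inhibition between T0 and Ymax, obtained by curve fitting.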

A 172 = experiment: Anticancer activity against human A-172 cells assessed as cell growth inhibition measured after 72 hrs by DAPI staining based analysis; procedure, shortened: as §1
A498 = experiment: Anticancer activity against human A498 cells assessed as cell doubling measured for 72 hrs by DAPI staining based analysis
HeLa = experiment: Anticancer activity against human HeLa cells assessed as cell doubling measured for 72 hrs by DAPI staining based analysis
NCI-H23 = experiment: Anticancer activity against human NCI-H23 cells assessed as cell growth inhibition measured after 72 hrs by DAPI staining based analysis
CHP-212 [3] = experiment: Anticancer activity against human CHP-212 cells assessed as cell growth inhibition measured after 72 hrs by DAPI staining based analysis
Procedure, shortened: (§2)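 Cells were seeded, and DNA content at 24 h after seeding (T0) was read by imaging of fixed, DAPI-stained cells. Cells were then exposed to a range of drug concentrations for a further 72 h (T72) and DNA content was read again. T72 values were normalized to T0, and GI50 was taken from curve fits as the concentration giving 50% growth inhibition relative to T0 and Ymax.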

THP-1 = experiment: Anticancer activity against human THP-1 cells assessed as cell doubling measured for 72 hrs by DAPI staining based analysis
SHP77 = experiment: Anticancer activity against human SHP77 cells assessed as cell doubling measured for 72 hrs by DAPI staining based analysis
COLO-320-HSR = experiment: Anticancer activity against human COLO 320HSR cells assessed as cell growth inhibition measured after 72 hrs by DAPI staining based analysis; procedure, shortened: as §2
HT-3 = experiment: Anticancer activity against human HT-3 cells assessed as cell doubling measured for 72 hrs by DAPI staining based analysis
HCT-116 = experiment: Antitumor activity against human HCT-116 cells in xenograft model assessed as difference between median time to endpoint time of treated versus control group at 62.5 mg/kg
NCI-H358 = experiment: Anticancer activity against human NCI-H358 cells assessed as cell doubling measured for 72 hrs by DAPI staining based analysis
SF-539 = experiment: Anticancer activity against human SF-539 cells assessed as cell growth inhibition measured after 72 hrs by DAPI staining based analysis
SNB-19 = experiment: Anticancer activity against human SNB-19 cells assessed as cell doubling measured for 72 hrs by DAPI staining based analysis
[4] = Anticancer activity against human BC1 cells assessed as cell growth inhibition measured after 72 hrs by DAPI staining based analysis; procedure, shortened: as §1
RD = experiment: Anticancer activity against human RD cells assessed as cell doubling measured for 72 hrs by DAPI staining based analysis
M14 = experiment: Anticancer activity against human M14 cells assessed as cell growth inhibition measured after 72 hrs by DAPI staining based analysis
C3A = experiment: Anticancer activity against human C3A cells assessed as cell doubling measured for 72 hrs by DAPI staining based analysis
EKVX = experiment: Anticancer activity against human EKVX cells assessed as cell doubling measured for 72 hrs by DAPI staining based analysis
BFTC-905 = experiment: Anticancer activity against human BFTC-905 cells assessed as cell doubling measured for 72 hrs by DAPI staining based analysis
CHP-212 [5] = experiment: Anticancer activity against human CHP-212 cells assessed as cell doubling measured for 72 hrs by DAPI staining based analysis
MX1 = experiment: Antitumor activity against human MX1 cells in xenograft model assessed as tumor growth delay at 125 mg/kg relative to control
SK-N-DZ = experiment: Anticancer activity against human SK-N-DZ cells assessed as cell growth inhibition measured after 72 hrs by DAPI staining based analysis
SCaBER = experiment: Anticancer activity against human SCaBER cells assessed as cell growth inhibition measured after 72 hrs by DAPI staining based analysis
SK-N-FI = experiment: Anticancer activity against human SK-N-FI cells assessed as cell growth inhibition measured after 72 hrs by DAPI staining based analysis
ACHN = experiment: Anticancer activity against human ACHN cells assessed as cell growth inhibition measured after 72 hrs by DAPI staining based analysis; procedure, shortened: as §1
A2780 = experiment: Anticancer activity against human A2780 cells assessed as cell doubling measured for 72 hrs by DAPI staining based analysis

## CC(C)Oc1ccc(C(=O)N[C@H](CNC(=O)CN(C)C)Cc2ccc(-c3cn4cccc([C@H](C)O)c4n3)cc2)cc1Cl [GSK-923295A]
LOX IMVI [1]
  GI50: 25 nM
NCI-H82
  Activity: 2
HMCB cell line
  GI50: 25 nM
LOX IMVI [2]
  Activity: 2.32
NCI-H2122
  Activity: 2.82
CRO-AP2
  GI50: 51 nM
BC-3
  GI50: 88 nM
A 172
  GI50: 27 nM
A498
  Activity: 1.11
HeLa
  Activity: 2.83
NCI-H23
  GI50: 27 nM
CHP-212 [3]
  GI50: 34 nM
THP-1
  Activity: 1.38
SHP77
  Activity: 2.04
COLO-320-HSR
  GI50: 153 nM
HT-3
  Activity: 1.95
HCT-116
  Time: -2.8 days
NCI-H358
  Activity: 2.07
SF-539
  GI50: 28 nM
SNB-19
  Activity: 2.56
[4]
  GI50: 83 nM
RD
  Activity: 2.56
M14
  GI50: 27 nM
C3A
  Activity: 2.23
EKVX
  Activity: 2.69
BFTC-905
  Activity: 3.49
CHP-212 [5]
  Activity: 1.39
MX1
  Activity: 26%
SK-N-DZ
  GI50: 69 nM
SCaBER
  GI50: 54 nM
SK-N-FI
  GI50: 120 nM
ACHN
  GI50: 61 nM
A2780
  Activity: 1.62

— ChEMBL document CHEMBL5705890, “Antitumor activity of an allosteric inhibitor of centromere-associated protein-E” (Proc Natl Acad Sci U S A, 2010)
